From ChEMBL document CHEMBL4251593, “Nontoxic combretafuranone analogues with high in vitro antibacterial activity” (Eur J Med Chem, 2018)
pIC50: −log10 of the molar value. The source made the active and inactive calls.

Key:
Klebsiella pneumoniae [1] = experiment: Antibacterial activity against Klebsiella pneumoniae HK11750/08 clinical isolate after 48 hrs by microdilution assay; assay type: functional; conditions: HK11750/08, 48 h
Candida albicans [2] = experiment: Antifungal activity against Candida albicans ATCC 90028 up to 1 mM after 24 to 48 hrs by microdilution assay; assay type: functional, organism-based
Method in brief: (§1)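 Fungal microdilution following modified CLSI M27-A3/M38-A2, in RPMI 1640 with L-glutamine and 0.165 M MOPS at pH 7.0, with DMSO no more than 2% final. Compounds were 2-fold serially diluted from 2000 to 0.488 µmol/l. The inoculum was 5×10^3 cfu/ml. Incubation was at 35 °C, read visually at 24/48 h (T. mentagrophytes at 72/120 h). MIC was IC80 for yeasts and IC50 for filamentous fungi, determined twice in duplicate.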

Trichosporon asahii = experiment: Antifungal activity against Trichosporon asahii 1188 clinical isolate up to 1 mM after 24 to 48 hrs by microdilution assay; assay type: functional, organism-based; method in brief: as §1
Escherichia coli [3] = experiment: Antibacterial activity against Escherichia coli ATCC 8739 after 48 hrs by microdilution assay; assay type: functional; conditions: ATCC 8739, 48 h
Method in brief: (§2)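 Broth microdilution in Mueller-Hinton medium buffered to pH 7.4 (±0.2), with DMSO as diluent at no more than 2% final. Compounds were tested as 2-fold serial dilutions from 2000 to 0.488 µmol/l. The inoculum was 0.5 McFarland (1.5×10^8 cfu/ml). Plates were held at 37 °C and read visually at 24 and 48 h. MIC was taken as 95% growth inhibition versus control, determined twice in duplicate.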

[4] = tested on: Staphylococcus epidermidis; experiment: Antibacterial activity against Staphylococcus epidermidis HK6966/08 clinical isolate after 24 hrs by microdilution assay; assay type: functional; conditions: HK6966/08, 24 h
Staphylococcus aureus [5] = experiment: Antibacterial activity against methicillin-resistant Staphylococcus aureus HK5996/08 clinical isolate after 48 hrs by microdilution assay; assay type: functional; conditions: HK5996/08, 48 h
Pichia kudriavzevii [6] = experiment: Antifungal activity against Candida krusei ATCC 6258 up to 1 mM after 24 to 48 hrs by microdilution assay; assay type: functional, organism-based; method in brief: as §1
Lichtheimia corymbifera = experiment: Antifungal activity against Absidia corymbifera 272 up to 1 mM after 24 to 48 hrs by microdilution assay; assay type: functional, organism-based; method in brief: as §1
HL-60 [7] = experiment: Cytotoxicity against human HL60 cells assessed as reduction in cell viability after 48 hrs by ATPlite-based luminescent assay; conditions: HL-60, 48 h
Method in brief: (§3)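 Cells were grown […] with 10% FBS, glutamax, NEAA and pen/strep at 37 °C, 5% CO2. Media were DMEM for RPE-1, HepG2 and BJ (BJ plus 10 ng/ml bFGF), F-12K for PC3, and IMDM for K562/HL-60. Cells were seeded at 500 per well and dosed from DMSO at 12 concentrations, 40 µM to 1 nM, in triplicate. After 48 h, intracellular ATP was read by luminescence. ED50 was obtained by variable-slope nonlinear regression.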

Staphylococcus aureus [8] = experiment: Antibacterial activity against Staphylococcus aureus ATCC 6538 after 24 hrs by microdilution assay; assay type: functional; conditions: ATCC 6538, 24 h
PC-3 [9] = experiment: Cytotoxicity against human PC3 cells assessed as reduction in cell viability after 48 hrs by ATPlite-based luminescent assay; conditions: PC-3, 48 h; method in brief: as §3
K562 [10] = experiment: Induction of apoptosis in human K562 cells assessed as caspase 3/7 activity after 24 hrs by caspase-glo luminescent assay; assay type: cell-based; conditions: K562, 24 h
Method in brief: (§4)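 Cells were seeded at 500 per well in their growth media and exposed to 12 concentrations from 40 µM to 1 nM, delivered from DMSO, in triplicate. After 24 h, caspase-3/7 activity was read by Caspase-Glo luminescence. Data were normalized and ED50 was fitted by variable-slope nonlinear regression.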

HepG2 [11] = experiment: Induction of apoptosis in human HepG2 cells assessed as caspase 3/7 activity after 24 hrs by caspase-glo luminescent assay; assay type: cell-based; conditions: HepG2, 24 h; method in brief: as §4
Staphylococcus aureus [12] = experiment: Antibacterial activity against methicillin-resistant Staphylococcus aureus HK5996/08 clinical isolate after 24 hrs by microdilution assay; assay type: functional; conditions: HK5996/08, 24 h
Enterococcus sp. [13] = experiment: Antibacterial activity against Enterococcus sp. HK14365/08 clinical isolate after 48 hrs by microdilution assay; assay type: functional; conditions: HK14365/08, 48 h
Klebsiella pneumoniae [14] = experiment: Antibacterial activity against Klebsiella pneumoniae HK14368/08 clinical isolate after 48 hrs by microdilution assay; assay type: functional; conditions: HK14368/08, 48 h
[15] = tested on: Staphylococcus epidermidis; experiment: Antibacterial activity against Staphylococcus epidermidis HK6966/08 clinical isolate after 48 hrs by microdilution assay; assay type: functional; conditions: HK6966/08, 48 h
Nakaseomyces glabratus = experiment: Antifungal activity against Candida glabrata 20/I clinical isolate up to 1 mM after 24 to 48 hrs by microdilution assay; assay type: functional, organism-based; method in brief: as §1
Aspergillus fumigatus = experiment: Antifungal activity against Aspergillus fumigatus 231 up to 1 mM after 24 to 48 hrs by microdilution assay; assay type: functional, organism-based; method in brief: as §1
MCF7 = experiment: Cytotoxicity against human MCF7 cells assessed as reduction in cell viability after 48 hrs by ATPlite-based luminescent assay; conditions: MCF7, 48 h
K562 [16] = experiment: Cytotoxicity against human K562 cells assessed as reduction in cell viability after 48 hrs by ATPlite-based luminescent assay; conditions: K562, 48 h; method in brief: as §3
Candida parapsilosis = experiment: Antifungal activity against Candida parapsilosis ATCC 22019 up to 1 mM after 24 to 48 hrs by microdilution assay; assay type: functional, organism-based; method in brief: as §1
TERT-RPE1 [17] = experiment: Cytotoxicity against human RPE1 cells assessed as reduction in cell viability after 48 hrs by ATPlite-based luminescent assay; conditions: RPE-1, 48 h; method in brief: as §3
Clavispora lusitaniae = experiment: Antifungal activity against Candida lusitaniae 2446/I clinical isolate up to 1 mM after 24 to 48 hrs by microdilution assay; assay type: functional, organism-based; method in brief: as §1
[18] = tested on: Trichophyton mentagrophytes; experiment: Antifungal activity against Trichophyton mentagrophytes 445 up to 1 mM after 72 to 120 hrs by microdilution assay; assay type: functional, organism-based; method in brief: as §1
Pseudomonas aeruginosa [19] = experiment: Antibacterial activity against Pseudomonas aeruginosa ATCC 9027 after 48 hrs by microdilution assay; assay type: functional; conditions: ATCC 9027, 48 h; method in brief: as §2
Pseudomonas aeruginosa [20] = experiment: Antibacterial activity against Pseudomonas aeruginosa ATCC 9027 after 24 hrs by microdilution assay; assay type: functional; conditions: ATCC 9027, 24 h; method in brief: as §2
Escherichia coli [21] = experiment: Antibacterial activity against Escherichia coli ATCC 8739 after 24 hrs by microdilution assay; assay type: functional; conditions: ATCC 8739, 24 h; method in brief: as §2
Candida tropicalis = experiment: Antifungal activity against Candida tropicalis 156 clinical isolate up to 1 mM after 24 to 48 hrs by microdilution assay; assay type: functional, organism-based; method in brief: as §1
BJ = experiment: Cytotoxicity against human BJ cells assessed as reduction in cell viability after 48 hrs by ATPlite-based luminescent assay; method in brief: as §3
HepG2 [22] = experiment: Cytotoxicity against human HepG2 cells assessed as reduction in cell viability after 48 hrs by ATPlite-based luminescent assay; conditions: HepG2, 48 h; method in brief: as §3
Klebsiella pneumoniae [23] = experiment: Antibacterial activity against Klebsiella pneumoniae HK11750/08 clinical isolate after 24 hrs by microdilution assay; assay type: functional; conditions: HK11750/08, 24 h
Klebsiella pneumoniae [24] = experiment: Antibacterial activity against Klebsiella pneumoniae HK14368/08 clinical isolate after 24 hrs by microdilution assay; assay type: functional; conditions: HK14368/08, 24 h
Enterococcus sp. [25] = experiment: Antibacterial activity against Enterococcus sp. HK14365/08 clinical isolate after 24 hrs by microdilution assay; assay type: functional; conditions: HK14365/08, 24 h
Pichia kudriavzevii [26] = experiment: Antifungal activity against Candida krusei E28 clinical isolate up to 1 mM after 24 to 48 hrs by microdilution assay; assay type: functional, organism-based; method in brief: as §1
TERT-RPE1 [27] = experiment: Induction of apoptosis in human RPE1 cells assessed as caspase 3/7 activity after 24 hrs by caspase-glo luminescent assay; assay type: cell-based; conditions: RPE-1, 24 h; method in brief: as §4
PC-3 [28] = experiment: Induction of apoptosis in human PC3 cells assessed as caspase 3/7 activity after 24 hrs by caspase-glo luminescent assay; assay type: cell-based; conditions: PC-3, 24 h; method in brief: as §4
Candida albicans [29] = experiment: Antifungal activity against Candida albicans ATCC 44859 up to 1 mM after 24 to 48 hrs by microdilution assay; assay type: functional, organism-based; method in brief: as §1
HL-60 [30] = experiment: Induction of apoptosis in human HL60 cells assessed as caspase 3/7 activity after 24 hrs by caspase-glo luminescent assay; assay type: cell-based; conditions: HL-60, 24 h; method in brief: as §4
Staphylococcus aureus [31] = experiment: Antibacterial activity against Staphylococcus aureus ATCC 6538 after 48 hrs by microdilution assay; assay type: functional; conditions: ATCC 6538, 48 h

Cc1ccc(C2=C(c3ccc(Br)cc3)C(=O)OC2(CO)CO)cc1
< 4.40: pIC50 (HL-60 [7]) | pIC50 (PC-3 [9]) | pIC50 (K562 [10]) | pIC50 (HepG2 [11]) | pIC50 (MCF7) | pIC50 (K562 [16]) | pIC50 (TERT-RPE1 [17]) | pIC50 (BJ) | pIC50 (HepG2 [22]) | pIC50 (TERT-RPE1 [27]) | pIC50 (PC-3 [28]) | pIC50 (HL-60 [30])
> 500 µM: MIC95 (Klebsiella pneumoniae [1]) | MIC95 (Escherichia coli [3]) | MIC95 (Enterococcus sp. [13]) | MIC95 (Klebsiella pneumoniae [14]) | MIC95 (Pseudomonas aeruginosa [19]) | MIC95 (Pseudomonas aeruginosa [20]) | MIC95 (Escherichia coli [21]) | MIC95 (Klebsiella pneumoniae [23]) | MIC95 (Klebsiella pneumoniae [24])
500 µM: MIC95 (Staphylococcus aureus [5]) | MIC95 [15] | MIC95 (Enterococcus sp. [25])
inactive: Activity (Candida albicans [2]) | Activity (Trichosporon asahii) | Activity (Pichia kudriavzevii [6]) | Activity (Lichtheimia corymbifera) | Activity (Nakaseomyces glabratus) | Activity (Aspergillus fumigatus) | Activity (Candida parapsilosis) | Activity (Clavispora lusitaniae) | Activity [18] | Activity (Candida tropicalis) | Activity (Pichia kudriavzevii [26]) | Activity (Candida albicans [29])
250 µM: MIC95 (Staphylococcus aureus [12])
62.5 µM: MIC95 [4]
3.9 µM: MIC95 (Staphylococcus aureus [31])
0.98 µM: MIC95 (Staphylococcus aureus [8])

O=C1OCC(c2ccccc2)=C1c1ccc(Br)cc1
inactive: Activity (Candida albicans [2]) | Activity (Trichosporon asahii) | Activity (Pichia kudriavzevii [6]) | Activity (Lichtheimia corymbifera) | Activity (Nakaseomyces glabratus) | Activity (Aspergillus fumigatus) | Activity (Candida parapsilosis) | Activity (Clavispora lusitaniae) | Activity [18] | Activity (Candida tropicalis) | Activity (Pichia kudriavzevii [26]) | Activity (Candida albicans [29])
62.5 µM: MIC95 (Staphylococcus aureus [5]) | MIC95 [15]
31.2 µM: MIC95 [4] | MIC95 (Staphylococcus aureus [12])
15.6 µM: MIC95 (Staphylococcus aureus [31])
> 1000 µM: MIC95 (Klebsiella pneumoniae [1]) | MIC95 (Escherichia coli [3]) | MIC95 (Enterococcus sp. [13]) | MIC95 (Klebsiella pneumoniae [14]) | MIC95 (Pseudomonas aeruginosa [19]) | MIC95 (Pseudomonas aeruginosa [20]) | MIC95 (Escherichia coli [21]) | MIC95 (Klebsiella pneumoniae [23]) | MIC95 (Klebsiella pneumoniae [24]) | MIC95 (Enterococcus sp. [25])
< 4.40: pIC50 (HL-60 [7]) | pIC50 (PC-3 [9]) | pIC50 (K562 [10]) | pIC50 (HepG2 [11]) | pIC50 (MCF7) | pIC50 (K562 [16]) | pIC50 (TERT-RPE1 [17]) | pIC50 (BJ) | pIC50 (HepG2 [22]) | pIC50 (TERT-RPE1 [27]) | pIC50 (PC-3 [28]) | pIC50 (HL-60 [30])
3.9 µM: MIC95 (Staphylococcus aureus [8])

COc1ccc(C2=C(c3cccc(Cl)c3Cl)C(=O)OC2(CO)CO)cc1
15.6 µM: MIC95 (Staphylococcus aureus [31])
250 µM: MIC95 [4] | MIC95 [15]
62.5 µM: MIC95 (Staphylococcus aureus [12])
inactive: Activity (Candida albicans [2]) | Activity (Trichosporon asahii) | Activity (Pichia kudriavzevii [6]) | Activity (Lichtheimia corymbifera) | Activity (Nakaseomyces glabratus) | Activity (Aspergillus fumigatus) | Activity (Candida parapsilosis) | Activity (Clavispora lusitaniae) | Activity [18] | Activity (Candida tropicalis) | Activity (Pichia kudriavzevii [26]) | Activity (Candida albicans [29])
7.81 µM: MIC95 (Staphylococcus aureus [8])
500 µM: MIC95 (Enterococcus sp. [25])
> 500 µM: MIC95 (Klebsiella pneumoniae [1]) | MIC95 (Escherichia coli [3]) | MIC95 (Enterococcus sp. [13]) | MIC95 (Klebsiella pneumoniae [14]) | MIC95 (Pseudomonas aeruginosa [19]) | MIC95 (Pseudomonas aeruginosa [20]) | MIC95 (Escherichia coli [21]) | MIC95 (Klebsiella pneumoniae [23]) | MIC95 (Klebsiella pneumoniae [24])
< 4.40: pIC50 (HL-60 [7]) | pIC50 (PC-3 [9]) | pIC50 (K562 [10]) | pIC50 (HepG2 [11]) | pIC50 (MCF7) | pIC50 (K562 [16]) | pIC50 (TERT-RPE1 [17]) | pIC50 (BJ) | pIC50 (HepG2 [22]) | pIC50 (TERT-RPE1 [27]) | pIC50 (PC-3 [28]) | pIC50 (HL-60 [30])
125 µM: MIC95 (Staphylococcus aureus [5])
